Source: paper PMC11389331 (BMC Biology, 2024)

Experiments:
B. dioryctriae [1] = assay: Y-tube olfactometer assay; type: in vivo, Baryscapus dioryctriae; conditions: 20 μL test chemical vs paraffin oil, chi-square test
How it was run: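 Binary Y-tube (1.1 cm diameter, 6 cm base and arms, 60° between arms) used with wasps reared at 25 ± 1 °C, 50 ± 5% RH. One arm held 20 × 50 mm filter paper loaded with 20 μL test chemical; the other held 20 μL paraffin oil. After every five wasps, the tube was cleaned with dehydrated alcohol and air-dried, and odour sides were swapped.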

B. dioryctriae [2] = conditions: cited from earlier work

Structure (SMILES) | behavioral response (attraction) of B. dioryctriae adults (B. dioryctriae [1]) | effect on reproductive efficiency of B. dioryctriae (B. dioryctriae [2])
C=C1CC[C@H]2O[C@]2(C)CC[C@@H]2[C@@H]1CC2(C)C [Caryophyllene oxide] | does not attract | –
CC1=CCC2CC1C2(C)C (stereo not drawn) [α-Pinene] | significantly attract | –
CC1=CCC(C(C)C)=CC1 [g-Terpinene] | significantly attract | –
CCCCCC=C(C=O)CCCC [2-butyl-2-octenal] | – | significantly improve
